In ChEMBL document CHEMBL3272330, “Synthesis and antimineralocorticoid activities of some 7alpha-cyano and 7alpha-alkoxycarbonylamino steroidal spirolactones” (1976):
Calls of active or inactive are those of the source. No cut-off for these calls is given here.

Legend:
Rattus norvegicus [1] = assay: In vivo inhibition of deoxycorticosterone acetate-induced urinary electrolyte effect in sc dosed adrenalectomized rat measured over 4 hrs; format: functional, Urine
Method in brief: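 Groups of four adrenalectomized rats (150-200 g) were pretreated sc with 12 µg deoxycorticosterone acetate plus 2.5 ml isotonic saline, then dosed subcutaneously with test compound. The assay ran 4 h. MED (mg/rat) is the dose giving 50% inhibition of the DCA-induced increase in urinary Na/K ratio.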

Rattus norvegicus [2] = assay: In vivo inhibition of deoxycorticosterone acetate-induced urinary electrolyte effect in ig dosed adrenalectomized rat measured over 4 hrs; format: functional, Urine
Method in brief: (§1)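 Adrenalectomized rats (150-200 g) in groups of four each received 12 µg deoxycorticosterone acetate and 2.5 ml isotonic saline sc before intragastric test compound, with 2.4 mg/rat as the standard level. Urine was collected over 4 h. The value is the median effective dose (mg/rat) giving 50% inhibition of the DCA-induced rise in urinary Na/K ratio.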

Rattus norvegicus [3] = assay: In vivo inhibition of deoxycorticosterone acetate-induced urinary electrolyte effect in po dosed adrenalectomized rat measured over 4 hrs; format: functional, organism-based; conditions: Urine; method in brief: as §1

| Compound | MED50 (Rattus norvegicus [1]) [mg] | MED50 (Rattus norvegicus [2]) [mg] | inhibition (Rattus norvegicus [3]) |
| --- | --- | --- | --- |
| COC(=O)N[C@@H]1CC2=CC(=O)CC[C@]2(C)[C@H]2CC[C@@]3(C)[C@@H](CC[C@@]34CCC(=O)O4)[C@H]12 | 0.79 | 2 |  |
| C[C@]12CCC(=O)C=C1C[C@@H](C#N)[C@@H]1[C@@H]2CC[C@@]2(C)[C@H]1CC[C@@]21CCC(=O)O1 | 0.39 | >2.4 |  |
| C[C@]12CC[C@H]3[C@@H]([C@H](C#N)CC4=CC(=O)CC[C@@H]43)[C@@H]1CC[C@@]21CCC(=O)O1 | 1.3 | >2.4 |  |
| C[C@]12C=CC(=O)C=C1C[C@@H](C#N)[C@@H]1[C@@H]2CC[C@@]2(C)[C@H]1CC[C@@]21CCC(=O)O1 | 2.3 | >2.4 | inactive |
| C[C@]12CCC(=O)C=C1C[C@@H](C#N)[C@@H]1[C@@H]2CC[C@@]2(C)[C@H]1CC[C@@]2(O)CCC(=O)[O-].[K+] |  | 2.3 | inactive |
| CCOC(=O)N[C@@H]1CC2=CC(=O)CC[C@]2(C)[C@H]2CC[C@@]3(C)[C@@H](CC[C@@]34CCC(=O)O4)[C@H]12 | >2.4 | >2.4 |  |
| C[C@]12CCC(=O)C=C1C[C@@H](N=C=O)[C@@H]1[C@@H]2CC[C@@]2(C)[C@H]1CC[C@@]21CCC(=O)O1 | >2.4 | >2.4 |  |
